# CIT2-GFP yeast – alters CIT2-GFP fluorescence in TOR pathway yeast screen; S. cerevisiae CIT2-GFP strain, flow cytometry, 3 h; 100 means same as DMSO wells; GFP response vs DMSO, % at 10 µM; AID 2029; 0.065% of 320,000 active;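 active = GFP response relative to DMSO above a set limit, near the screen mean plus 3 SD, cut at about 150% in these data; inconclusive = Fewer than 70 cells measured for a yeast strain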;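 note: ratio of well median GFP fluorescence to mean of DMSO wells on the plate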
# T cell HTS – modulates CD8 T cell binding to vesicles; 2C CD8+ T cell-vesicle binding, flow cytometry; stronger effect = lower value; response (vesicle binding), % at 7 µM; 0.068% of 330,000 active; AID 2052;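 active = response, share of CD8 T cells binding vesicles, and their 90th percentile fluorescence all below set limits, cut at about 80% in these data, passing the limit was not always enough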;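 note: values below 100% mean blocked vesicle binding to the CD8+ T cells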
#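 Assay system: 2C TCR transgenic mouse naive CD8+ T cells, MACS-purified | Read-out: CD8+ gate FL2 mean fluorescence as % of same-row positive control | Signal: High-throughput flow cytometry with anti-B7-1 and anti-CD8 staining | Timing: Binding step 1.5 h, 37 °C, antibody labelling 20 min, ice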
# AGP1 TOR yeast – yeast TOR pathway AGP1-GFP modulation. GFP response vs DMSO, % at 10 µM. AID 2066. 0.02% of 320,000 active. S. cerevisiae AGP1-GFP multiplex flow cytometry, 3 h; GFP as percent of DMSO wells;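 active = GFP response relative to DMSO above a set limit, near screen average plus 3 SD, cut at about 150% in these data; inconclusive = fewer than 70 cells counted for the yeast strain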;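 note: median GFP channel fluorescence of the gated AGP1 strain per well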
# RPL19A TOR yeast – alters RPL19A-GFP fluorescence in TOR pathway yeast screen | S. cerevisiae RPL19A-GFP strain, flow cytometry, 3 h; stronger effect = lower value | percent response vs DMSO, % at 10 µM | 0.3% of 330,000 active | AID 2025;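 active = percent response vs DMSO below 50%; inconclusive = fewer than 70 events counted for the yeast strain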;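 note: median channel GFP fluorescence of the barcoded RPL19A-GFP strain; lower means less RPL19A-GFP as with rapamycin TOR inhibition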
# MEP2 TOR yeast – modulators of TOR pathway MEP2-GFP in S. cerevisiae | AID 2016 | S. cerevisiae MEP2-GFP strain, flow cytometry GFP, 3 h; 100% = DMSO control level | 0.51% of 330,000 active | GFP response vs DMSO, % at 10 µM;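 active = GFP response versus DMSO above a set limit, roughly screen mean plus 3 SD, cut at about 180% in these data; inconclusive = fewer than 70 cells counted for a yeast strain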;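 note: median GFP fluorescence of the barcode-gated MEP2-GFP cells per well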
# LAP4-GFP MLPCN – modulators of TOR pathway LAP4-GFP in S. cerevisiae. S. cerevisiae LAP4-GFP multiplex, flow cytometry GFP, 3 h; median GFP as percent of DMSO wells. GFP response vs DMSO, % at 10 µM. 0.34% of 320,000 active. AID 2023;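 active = GFP response vs DMSO above a set limit, about the screen mean plus 3 SD, cut at about 150% in these data; inconclusive = under 70 cell events counted for the yeast strain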
# Hits are given with their value; n = inactive; u = inconclusive; x = no result given; [ ] = dose if it differs, or a comment. Shown are actives, neighbours in structure and some others; about 0.96% of the full set was active somewhere.
SMILES,CIT2-GFP yeast,T cell HTS,AGP1 TOR yeast,RPL19A TOR yeast,MEP2 TOR yeast,LAP4-GFP MLPCN
CCC(C)(C)NC(=O)C(C(C)C)N(CC1CCCO1)C(=O)CNS(=O)(=O)c1ccccc1 (configuration not stated),n,n,n,n,n,n
CCOc1ccc(-n2c(-c3ccccc3)nnc2-c2ccccc2)cc1,u,n,x,45[may fluoresce violet],252[may fluoresce violet],n
C=CCn1c(SCC(=O)NC(=O)NCC(C)C)nnc1C1CCCCC1,x,n,n,n,527[may fluoresce violet],n
NC(=O)C(c1cccc(Cl)c1)c1ncc(C(F)(F)F)cc1Cl (configuration not stated),u,n,n,n,239[may fluoresce violet],n
CC(=O)Nc1ccc(NC(=O)C(C)OC(=O)[C@@H]2CCCN2C(=O)c2cccs2)cc1 (some centres not stated),n,65,n,n,n,n
Cc1cc(C)n(-c2nnc3c4ccccc4n(C)c3n2)n1,n,n,n,n,n,n
COc1cc(NC(=O)c2ccccc2)ccc1NC(=O)c1cc2ccccc2o1,n,n,n,n,207,n
C=CC(C)(C)c1c2occc2c(O)c2ccc(=O)oc12,n,n,n,n,n,n
CCOc1ccc(NC(=O)CC2C(=O)N(c3cccc(OC)c3)C(=O)N2CCOC)cc1 (configuration not stated),n,n,n,n,n,n
Cc1nc2ncnn2c(C)c1CCC(=O)NCCc1ccccc1,n,n,n,n,n,n
Nc1nc(SCC(=O)N2CCCc3ccccc32)n[nH]1,n,n,n,n,n,n
CC(OC(=O)CN1C(=O)c2ccccc2C1=O)C(=O)N(C)c1ccccc1 (configuration not stated),n,n,n,n,n,n
CC(=O)Nc1c(O)c2cccc3c2n(c1=O)CCC3,n,n,n,n,n,n
Cc1cccc(C)c1NC(=O)C1CCCNC1 (configuration not stated),u,n,u,20[may fluoresce violet],253[may fluoresce violet],n
Nc1cc(N)nc(SCC(=O)N2CCc3ccccc32)n1,n,n,x,n,175,n
Cc1nc2ncnn2c(C)c1CCC(=O)NCCCN1CCN(c2cccc(Cl)c2)CC1,u,n,u,24[may fluoresce violet],180[may fluoresce violet],n
Cc1ccc(-n2ncc(C#N)c2/N=C/N2CCOCC2)cc1,x,n,n,n,n,n
CC(=O)c1sc2nc(C)c3c(c2c1N)CCCC3,n,n,n,n,n,167
O=C(/C(=C/c1ccccc1)n1cncn1)c1ccc(Cl)cc1Cl,n,n,n,n,n,151
CC(C)(C)c1ccccc1NC(=O)N1CCNC(=O)C1CC(=O)Nc1ccc(F)cc1 (configuration not stated),n,n,n,n,n,n
CC(C)(C)n1nnnc1C(c1cccnc1)N1CCN(c2cccc(C(F)(F)F)c2)CC1 (configuration not stated),n,n,x,n,n,n
O=C(Nc1nc2c(s1)CCCC2)c1cc2n(n1)C(C(F)(F)F)CC(C1CC1)N2 (configuration not stated),u,n,x,n,182[may fluoresce violet],n
Cc1ccc(C)c(OCc2cc(C(=O)NC(C)c3cnn(C)c3)no2)c1 (configuration not stated),u,n,u,25[may fluoresce violet],n,n
Cn1c(SCC(=O)NCC2CCCO2)nnc1-c1c[nH]c2ccccc12 (configuration not stated),n,n,n,n,n,n
O=Cc1c(Sc2ccccc2)nc2ccccn2c1=O,u,n,u,n,223[may fluoresce violet],n
SMILES,CIT2-GFP yeast,T cell HTS,AGP1 TOR yeast,RPL19A TOR yeast,MEP2 TOR yeast,LAP4-GFP MLPCN
COCCC(=O)N1CCC(Oc2ccc(C(=O)N(C)CCCC3CCCC3)cc2)CC1,n,n,n,n,n,n
COc1ccccc1CNC(=O)COC(=O)c1cccc(S(=O)(=O)N2CCCC2)c1,n,n,n,n,n,n
COc1ccc(CC(=O)OCC(=O)NC2CCCC(C)C2C)cc1OC (configuration not stated),n,n,n,n,n,n
O=Nc1ccc(O)c2ncccc12,n,n,n,n,n,n
Cc1cccc(CC(C)NC(=O)c2cc(COc3ccc(C)c(C)c3)on2)n1 (configuration not stated),n,n,n,n,n,n
C=CCOc1ccc(C(=O)n2cc(C(=O)OC)c3ccccc32)cc1,n,n,n,n,186,n
O=C(C1=C(O)C(=O)N(c2ncccn2)C1c1ccc(F)cc1)c1ccco1 (configuration not stated),x,n,x,43[may fluoresce violet],506[may fluoresce violet],x
O=S(=O)(c1ccccc1)N1CCN(CC2CC3C=CC2C3)CC1 (configuration not stated),n,n,n,n,n,n
Cc1ccc(-n2ncc(C#N)c2/N=C/N(C)C)cc1,n,n,n,n,267,158
CCn1c(SCC(=O)NCC2CCCO2)nnc1-c1c[nH]c2ccccc12 (configuration not stated),n,0.0,n,n,n,n
O=C(O)C1CC=C(Cl)CC1C(=O)NC1CCCCC1 (configuration not stated),n,n,n,n,n,n
CCOc1cccc(/C=C2\NC(=S)N(c3ccccc3)C2=O)c1O,u,n,u,18[may fluoresce violet],424[may fluoresce violet],n
CC(C)C(C(=O)NC1CCCC1)N(Cc1ccco1)C(=O)CNS(=O)(=O)c1ccccc1 (configuration not stated),n,n,n,n,n,n
COc1cc(SC)ccc1C(=O)NCCCn1ccnc1,u,n,u,39[may fluoresce violet],575[may fluoresce violet],n
Cc1nc(C)c(CCNC(=O)c2ccc(C(F)(F)F)cc2)s1,n,n,n,n,n,n
COc1ccccc1OCc1nnc(SCC(=O)N2CCCCC2)n1-c1ccccc1,n,n,n,n,n,x
CC1CC(O)(CC(O)(c2ccccc2)c2ccccc2)C(C)CN1C (configuration not stated),u,n,u,n,251[may fluoresce violet],n
Cc1ccc(CCN2CC(C(=O)NCCCN(C)Cc3ccccc3)CC2=O)cc1 (configuration not stated),n,n,n,n,188,n
COc1ccc(OC)c(NC(=O)CCC(=O)Nc2nnc(C(F)(F)F)s2)c1,n,n,n,n,n,n
O=C(CC1C(=O)NCCN1Cc1ccccc1)NCCC1=CCCCC1 (configuration not stated),n,n,n,n,n,n
Cc1ccccc1OCc1nnc(SCCN2CCCC2)n1-c1ccccc1,u,n,u,30[may fluoresce violet],n,168[may fluoresce violet]
c1ccc(OCCSc2nc3ccccc3[nH]2)cc1,u,n,x,44[may fluoresce violet],182[may fluoresce violet],n
N=c1c(C(=O)NCc2ccco2)cc2c(=O)n3ccccc3nc2n1Cc1ccccc1,u,n,n,n,n,n
CCc1ccc2oc(C(=O)N3CCN(c4ccccc4OC)CC3)cc(=O)c2c1,n,n,n,n,n,n
O=C1C(=O)c2ccc(-c3ccccc3)cc2-c2ccccc21,n,n,n,n,n,158
Cc1cccc(OCC(=O)N(Cc2ccc(F)cc2)C2CCS(=O)(=O)C2)c1C (configuration not stated),n,n,n,n,n,n
COCCn1c(C)cc(C(=O)CN2C(=O)NC3(CCCCCCC3)C2=O)c1C,n,0.0,n,n,n,n

# Screening results: PubChem BioAssay, NMMLSC
